The list is not random: actives were taken first. Their share in the collection is about 2.8%.
SR-BI DiI inh – inhibitors of SR-BI mediated HDL lipid uptake, primary screen, ldlA[mSR-BI] cells, fluorescence, single point; Scavenger receptor class B member 1 (Mus musculus), Q61009; ldlA[mSR-BI] CHO cells, DiI-HDL uptake fluorescence, 3 h; hit rate 0.96% among 320,000; inhibition, % at 12.5 µM;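 active = mean replicate inhibition of at least 70% and a set share of replicates each scoring 70 or more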;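 note: 0% = median of neutral control wells and 100% = median of positive control wells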
Target sequence (Q61009 whole entry, looked up): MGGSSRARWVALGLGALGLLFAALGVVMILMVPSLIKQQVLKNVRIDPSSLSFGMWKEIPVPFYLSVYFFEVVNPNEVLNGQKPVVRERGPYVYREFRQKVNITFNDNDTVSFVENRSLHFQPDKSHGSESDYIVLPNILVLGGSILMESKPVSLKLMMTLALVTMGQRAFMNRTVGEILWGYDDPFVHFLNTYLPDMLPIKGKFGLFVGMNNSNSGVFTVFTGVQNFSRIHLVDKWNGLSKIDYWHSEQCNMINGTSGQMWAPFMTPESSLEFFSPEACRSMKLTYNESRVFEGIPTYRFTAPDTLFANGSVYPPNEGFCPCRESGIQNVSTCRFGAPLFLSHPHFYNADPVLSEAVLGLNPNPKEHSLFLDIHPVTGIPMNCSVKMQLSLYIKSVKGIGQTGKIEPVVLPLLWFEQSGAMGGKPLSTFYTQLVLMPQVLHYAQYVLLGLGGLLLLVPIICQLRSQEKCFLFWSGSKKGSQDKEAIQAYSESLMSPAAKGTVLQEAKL
CAL PDZ FP-1 – untagged CAL PDZ binding inhibitors, primary screen, biochemical, fluorescence polarization, HTS; AID 602252, 2012; hit rate 0.92% among 300,000; inhibition, % at 24.9 µM; Golgi-associated PDZ and coiled-coil motif-containing protein (Homo sapiens), Q9HD26; purified CAL PDZ, TMR-peptide fluorescence polarization, 1 h;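 active = mean inhibition of at least 30% with at least half of replicates also reaching 30%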;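 note: 0% = DMSO neutral control and 100% = excess unlabeled competitor peptide PRC23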
SR-BI DiI-HDL act – activators of SR-BI mediated DiI-HDL uptake, primary screen, ldlA[mSR-BI] CHO cells, DiI fluorescence; 3 h; 100 = double the neutral-control signal; activation, % at 12.5 µM; hit rate 0.096% among 320,000; AID 504775, 2011;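 active = mean replicate activation of at least 60% and every replicate at or above 60%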;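 note: 0% = median plate neutral-control signal and 100% = twice that signal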
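material = CHO ldlA[mSR-BI] cells | medium = Ham's F12 with 0.5% BSA, HEPES 25 mM, pH 7.4 | reagent = fluorescent DiI-HDL, 10 µg/mL final | compound dosing = single-point compound dose | incubation = 3 h, 37 °C | measured by = bottom-read fluorescence, 550/595 nm | measure = HDL uptake via cellular fluorescence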
CAL PDZ FP-2 – CAL PDZ peptide-binding inhibitors, primary screen, biochemical, fluorescence polarization, Cer-tagged CAL PDZ, HTS; purified CAL PDZ, TMR-peptide fluorescence polarization, 1 h; inhibition, % at 20 µM; hit rate 0.02% among 330,000;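 active = highest replicate inhibition of at least 40%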;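 note: plate controls were DMSO neutral control wells for no effect and unlabeled competitor peptide control wells for full effect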
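Assay system – tagged CAL PDZ protein CerCALP, purified · Timing – 1 h at RT · Compound – single point, 20 µM · Measured by – fluorescence polarization from S- and P-plane intensities, G-factor corrected · Evaluation – inhibition from polarization loss · Probe or stimulus – TMR reporter peptide T*-PRC34 · Buffer or medium – pH 7.4 phosphate-saline buffer, reducing agent, detergent, IgG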
dFosB activator – activators of delta FosB homodimer, primary screen, biochemical, fluorescence polarization, TAMRA-CDK5 oligo, single point; AID 493131, 2011; activation, % at 25 µM; Protein FosB (Mus musculus), P13346; hit rate 0.99% among 340,000; purified delta FosB; percent of positive-control signal above neutral wells;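 active = mean activation above about 17%, with every replicate also reaching it, limit read from the data, passing the limit was not always enough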
An asterisk follows results filed as active; ? = inconclusive; nt = no result given.

SMILES | SR-BI DiI inh | CAL PDZ FP-1 | SR-BI DiI-HDL act | CAL PDZ FP-2 | dFosB activator
CCCn1nnnc1SCC(=O)N1CCCCC1 | -2 | 14 | 2 | -3 | -4
CCCn1nnc2ccccc2c1=O | 4 | -1 | -4 | 1 | -3
Cc1ccc(-c2nnc(NC3CCCCC3)c3ccccc23)cc1S(=O)(=O)N1CCN(C)CC1 | 15 | -6 | -15 | -6 | -8
Oc1ccc(C=NNc2nc3ccccc3s2)c(O)c1 | ? | 6 | -74 | 6 | 7
CC(=O)Nc1sc2c(c1C#N)CCCC2 | 19 | -6 | -19 | -1 | 8
COc1cc(NC(=O)c2cccc([N+](=O)[O-])c2)ccc1NC(=O)c1ccco1 | 89* | -2 | -89 | -1 | -3
CCOc1ccc(C(=O)Nc2ccccc2N2CCOCC2)cc1 | 54 | -5 | -54 | 0 | -1
Cc1c(/C=N\NC(=O)c2cccc(F)c2)cnn1C | -14 | -4 | 14 | -2 | 3
COc1ccc(Nc2nc(NCc3ccco3)nc(N/N=C/c3ccccc3)n2)cc1 | 19 | -2 | nt | 0 | 29*
O=S(=O)(c1cc(C(F)(F)F)ccc1Cl)N1CCN(c2ncnc3ccccc23)CC1 | -3 | 62* | 3 | -1 | -14
Cc1ccc(C2(C)NC(=O)N(CC(=O)N3c4ccccc4NC(=O)CC3C)C2=O)cc1 (stereo not drawn) | 1 | -2 | -1 | 0 | -4
Cn1cc([N+](=O)[O-])c(C(=O)Nc2ccc(-c3nc4ccccc4o3)cc2)n1 | nt | 3 | nt | -1 | 3
COc1ccc(C(=O)O)cc1S(=O)(=O)Nc1cc(Cl)ccc1N1CCOCC1 | -5 | -4 | 5 | -2 | 1
Cc1ccc(C2(c3ccccc3)NC(=O)N(CC(=O)N(C)C3CCS(=O)(=O)C3)C2=O)cc1C (stereo not drawn) | 25 | nt | -25 | -2 | -15
Nc1ccc(Oc2ccc3nc(-c4ccccc4)c(-c4ccc([N+](=O)[O-])cc4)nc3c2)cc1 | 76* | -23 | -76 | 0 | 2
O=C(/C=C/c1ccc([N+](=O)[O-])cc1)Nc1ncc([N+](=O)[O-])s1 | -15 | nt | 15 | -1 | 6
COc1ccc(Cl)cc1C(=O)Nc1ccc(NC(=O)c2ccco2)cc1 | 82* | -2 | -82 | nt | -2
Cc1ccc2sc(N(CCCN(C)C)C(=O)c3ccc(S(=O)(=O)N4CCc5ccccc5C4)cc3)nc2c1C | -5 | nt | 5 | 1 | 38*
CCOC(=O)Nc1nc(-c2ccccc2)c(C(=O)c2ccc(Cl)cc2)s1 | 83* | -3 | -83 | -2 | -14
O=C(N/N=C/c1cc(O)ccc1Br)c1cccnc1 | 77* | -11 | -77 | -4 | -13
Cc1cccc(C)c1N(CC(=O)NCc1ccco1)C(=O)CNS(=O)(=O)c1ccc(F)cc1 | nt | -2 | nt | 0 | -9
N#C/C(=C/C1=C(N2CCOCC2)C(=C/c2ccccc2)/CC1)C(=O)Nc1ccccc1F | 75* | -7 | -75 | -2 | -103
CC1=NN(c2nc(-c3ccc(C)cc3)cs2)C(=O)C1N=Nc1ccc2ccccc2c1 (stereo not drawn) | 8 | -3 | -8 | -1 | -4
Cc1ccc2[nH]c(C(=O)N/N=C/c3ccccc3O)c(C)c2c1 | 132* | -4 | -132 | 0 | -9
Cc1ccc(S(=O)(=O)N(C(=O)c2ccncc2)c2ccc(OC(=O)c3ccncc3)c3ccccc23)cc1 | -430 | -4 | 430* | -1 | 3
SMILES | SR-BI DiI inh | CAL PDZ FP-1 | SR-BI DiI-HDL act | CAL PDZ FP-2 | dFosB activator
Cc1ccc(C)c(OCC(=O)NNC(=O)c2ccc(NC(=O)C3CC3)cc2)c1 | 74* | -1 | -74 | -3 | ?
CCOc1ccc(OCCn2nnc3ccccc3c2=O)cc1 | -152 | -8 | 152* | -1 | -13
CCCOc1ccc(Cl)cc1/C=C1/C(=O)ON=C1C | 0 | -4 | 0 | 1 | -2
CC(C)(C)S(=O)(=O)c1cnc(N2CCCCC2)nc1N | 11 | 50* | -11 | -1 | -4
O=c1[nH]c(C2CCN(S(=O)(=O)c3ccc4c(c3)OCCO4)CC2)nc2c1nnn2Cc1ccc(F)cc1 | -94 | -4 | 94* | -4 | 5
CC1Sc2ccc(S(=O)(=O)N3CCC(C(=O)N(C)Cc4ccccc4)CC3)cc2NC1=O (stereo not drawn) | -15 | -5 | 15 | -3 | -3
CCCN(CCC)c1ccc(/C=C/c2ccc3cc(OCC)ccc3n2)cc1 | 71* | -29 | -71 | -4 | -5
CCOC(=O)C1CCCN(C(c2ccccn2)c2c(C)[nH]c3ccccc23)C1 (stereo not drawn) | -14 | 119* | 14 | -2 | 0
Cc1sc(NC(=O)CS(=O)(=O)c2ccccc2)c(C#N)c1C | 0 | -7 | 0 | -3 | 3
CCN1C(=O)[C@@H]2[C@H](C1=O)[C@@H]1C(=O)Nc3ccccc3C(=O)N1[C@@H]2c1ccc(OC)cc1 | -8 | -6 | 8 | -1 | -8
CCOC(=O)NC(C(Cl)(Cl)Cl)S(=O)(=O)c1ccccc1 (stereo not drawn) | -3 | -7 | 3 | -1 | 3
COc1ccc(NC(=O)COC(=O)c2ccc(S(=O)(=O)N(C)c3ccccc3OC)cc2)cc1OC | 10 | -3 | -10 | -3 | -9
CCC(=O)Nc1ccc(Cl)c(NC(=O)c2ccc(Br)o2)c1 | 76* | -5 | nt | -3 | -16
CC1(C(=O)Nc2ccc(S(=O)(=O)Nc3ncccn3)cc2)CCCC1 | -30 | -3 | 30 | -1 | 1
CCN1C(=O)/C(=C\C=C\c2ccccc2[N+](=O)[O-])SC1=S | 30 | 2 | -30 | nt | 3
Cc1c(NC(=O)c2cc(-c3cccs3)nc3ccccc23)c(=O)n(-c2ccccc2)n1C | 77* | -1 | -77 | -3 | -8
COc1ccc(S(=O)(=O)N(C)C)cc1NC(C)C(=O)Nc1cccc(C#N)c1 (stereo not drawn) | 10 | -4 | -10 | -1 | -2
COc1cc(OC)c(C(=O)Nc2cc(Cl)ccc2-n2cncn2)cc1OC | 81* | -5 | -81 | -2 | -2
CC1CCN(CCn2c(=S)[nH]c3cc4c(cc3c2=O)OCO4)CC1 | -10 | -5 | 10 | -3 | 5
Cc1ccc(NC(=O)c2cc(NC(=O)c3ccco3)ccc2N2CCCCC2)cc1 | 73* | -3 | -73 | -1 | -7
O=C(Nc1ccc(Cl)cn1)Nc1ccc(Cl)cn1 | 5 | 47* | -5 | -1 | ?
COC(C[C@@H]1O[C@@H]1[C@H](O)COCc1ccccc1)OC | -11 | -1 | 11 | 0 | 9

Screens (PubChem)
